Measured values pooled from the literature.
Compare with care: the assays were run in different laboratories.
Target: Misshapen-like kinase 1 (MINK1, Homo sapiens, UniProt Q8N4C8)

FC(F)(F)c1ccc2c(c1)nc(-c1cccnc1)n2C1CC1 — remaining binding (cell-free assay; competition with immobilised ligand; 1 µM): 100%
CCN1CCN(Cc2ccc(C(=O)Nc3ccc(C)c(Oc4ccc5c(c4)CC(=O)N5)c3)cc2C(F)(F)F)CC1 — remaining binding (binding; competition with immobilised ligand; 1 µM): 100%
CN(C)c1nccc(-c2cnc3ncccn23)n1 — remaining binding (binding; 1 µM): 82%
O=C(Nc1cnc(Oc2ccc(F)cc2)nc1)N1CCc2ncccc2[C@@H]1c1ccc(F)cc1 — remaining binding (cell-free assay; competition with immobilised ligand; 1 µM): 100%
c1cncc(-c2cccc(Nc3nccc(NC4CCCCC4)n3)c2)c1 — remaining binding (binding; competition with immobilised ligand; 10 µM): 4.8%
CN(C)c1ncc(F)c(-c2cnn3ncccc23)n1 — remaining binding (binding; 1 µM): 80%
Cc1c[nH]c2nccc(Oc3c(F)cc(Nc4cc(Cl)nc(N)n4)cc3F)c12 — remaining binding (cell-free assay; competition with immobilised ligand; 0.1 µM): 100%
COc1cnc(Nc2cccc(S(N)(=O)=O)c2)nc1N1CCN(c2ccccc2)CC1 — remaining binding (binding; competition with immobilised ligand; 1 µM): 76%
CN(C)C(=O)Cn1cc(-c2nc([C@@](C)(c3ccc(-c4cnc(N)nc4)cc3)C3CC3)no2)cn1 — remaining binding (cell-free assay; competition with immobilised ligand; 1 µM): 85%
Nc1ncc2c(n1)-c1c([nH]c3ccc(C#CC4CC4)cc13)CCCC2 — remaining binding (binding; competition with immobilised ligand; 1 µM): 94%
O=C(Nc1cccnn1)N1CC(C/C=C/c2cncc(Oc3ccc(C(F)(F)F)cn3)n2)C1 — remaining binding (cell-free assay; competition with immobilised ligand; 1 µM): 100%
Cc1cnc(Nc2ccc(C(=O)N3CCC(N4CCCC4)CC3)cc2)nc1-c1cc2ccccc2s1 — remaining binding (binding; competition with immobilised ligand; 1 µM): 40%
CC1CCCN1c1nccc(-c2cnn3ncccc23)n1 (stereo not shown) — remaining binding (binding; 1 µM): 90%
O=C(NCC1CCOCC1)c1n[nH]cc1NC(=O)c1c(F)cccc1F — remaining binding (binding; competition with immobilised ligand; 1 µM): 77%
C[C@@H](c1ccc(-n2cnc3c(N)ncnc32)cc1)N1CCc2nn(C)c(Cc3ccccc3)c2C1=O — remaining binding (binding; competition with immobilised ligand; 0.1 µM): 88%
CC(=O)C1=C(C)N(c2cccc(C(F)(F)F)c2)C(=O)N[C@@H]1c1ccc(C#N)nc1 — remaining binding (cell-free assay; competition with immobilised ligand; 1 µM): 100%
C[C@@H]1CCN(c2nccc(-c3cnn4ncccc34)n2)C1 — remaining binding (binding; 1 µM): 74%
COc1cnc(Nc2cccc(S(N)(=O)=O)c2)nc1N1CCN(c2ccccc2)C(=O)C1 — remaining binding (binding; competition with immobilised ligand; 1 µM): 78%
c1cnn2ncc(-c3ccnc(N4CCC45COC5)n3)c2c1 — remaining binding (binding; 1 µM): 68%
O=C(c1ccc(Nc2ncc(Cl)c(-c3ccc(Cl)s3)n2)cc1)N1CCC(N2CCCC2)CC1 — remaining binding (binding; competition with immobilised ligand; 1 µM): 17%
N[C@H]1CCN(c2nccc(-c3cnn4ncccc34)n2)C1 — remaining binding (binding; 1 µM): 100%
O=C(NCCCN1CCOCC1)c1ccc(Nc2nccc(-c3cc4ccccc4s3)n2)cc1 — remaining binding (binding; competition with immobilised ligand; 1 µM): 46%
